{"source": "paper PMC10692362", "about": "(Acta Pharmaceutica Sinica. B, 2023)", "key": {"human ERβ LBD": {"target": "human ERβ LBD (Homo sapiens, UniProt Q92731)", "sequence (Q92731 264-498 limits assumed)": "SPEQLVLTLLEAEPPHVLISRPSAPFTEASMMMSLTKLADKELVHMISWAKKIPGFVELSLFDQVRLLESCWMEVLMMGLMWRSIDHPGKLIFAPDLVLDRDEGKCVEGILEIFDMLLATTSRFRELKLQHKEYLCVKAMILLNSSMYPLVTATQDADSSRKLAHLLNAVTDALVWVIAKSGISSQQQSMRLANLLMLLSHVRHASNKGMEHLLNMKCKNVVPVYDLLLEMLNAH", "assay": "Competitive fluorescence polarization binding assay, ERβ"}, "MCF-7 cells": {"tested_on": "MCF-7 cells", "assay": "Cell viability assay", "type": "cell-based, human"}, "T-47D cells": {"tested_on": "T-47D cells", "assay": "Cell viability assay", "type": "cell-based, human", "conditions": "Homo sapiens, T47D, 72 h, read-out: T-47D IC50"}, "T-47D^D538G cells": {"tested_on": "T-47D^D538G cells", "assay": "Cell viability assay", "type": "cell-based, human", "conditions": "Homo sapiens, 72 h, read-out: T-47D^D538G IC50"}, "ERβ [1]": {"target": "T1, ERβ (Homo sapiens, UniProt Q92731)", "T1 sequence (Q92731 whole entry)": "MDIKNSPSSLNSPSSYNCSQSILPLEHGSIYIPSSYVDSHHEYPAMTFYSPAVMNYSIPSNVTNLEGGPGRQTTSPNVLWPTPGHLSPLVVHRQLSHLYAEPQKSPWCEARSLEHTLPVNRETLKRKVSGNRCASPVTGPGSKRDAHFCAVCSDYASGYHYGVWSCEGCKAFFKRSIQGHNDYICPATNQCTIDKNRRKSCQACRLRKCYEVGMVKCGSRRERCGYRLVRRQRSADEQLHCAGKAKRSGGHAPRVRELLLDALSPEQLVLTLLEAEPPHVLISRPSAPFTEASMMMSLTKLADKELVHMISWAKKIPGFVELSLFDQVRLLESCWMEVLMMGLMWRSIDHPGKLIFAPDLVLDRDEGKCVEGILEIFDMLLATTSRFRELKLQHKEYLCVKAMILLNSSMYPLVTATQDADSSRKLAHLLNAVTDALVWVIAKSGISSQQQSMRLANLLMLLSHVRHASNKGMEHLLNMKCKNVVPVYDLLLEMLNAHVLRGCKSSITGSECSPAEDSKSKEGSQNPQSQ", "assay": "ER transcriptional activity", "type": "cell-based"}, "ERα [2]": {"target": "T2, ERα (Homo sapiens, UniProt P03372)", "T2 sequence (P03372 1-595)": "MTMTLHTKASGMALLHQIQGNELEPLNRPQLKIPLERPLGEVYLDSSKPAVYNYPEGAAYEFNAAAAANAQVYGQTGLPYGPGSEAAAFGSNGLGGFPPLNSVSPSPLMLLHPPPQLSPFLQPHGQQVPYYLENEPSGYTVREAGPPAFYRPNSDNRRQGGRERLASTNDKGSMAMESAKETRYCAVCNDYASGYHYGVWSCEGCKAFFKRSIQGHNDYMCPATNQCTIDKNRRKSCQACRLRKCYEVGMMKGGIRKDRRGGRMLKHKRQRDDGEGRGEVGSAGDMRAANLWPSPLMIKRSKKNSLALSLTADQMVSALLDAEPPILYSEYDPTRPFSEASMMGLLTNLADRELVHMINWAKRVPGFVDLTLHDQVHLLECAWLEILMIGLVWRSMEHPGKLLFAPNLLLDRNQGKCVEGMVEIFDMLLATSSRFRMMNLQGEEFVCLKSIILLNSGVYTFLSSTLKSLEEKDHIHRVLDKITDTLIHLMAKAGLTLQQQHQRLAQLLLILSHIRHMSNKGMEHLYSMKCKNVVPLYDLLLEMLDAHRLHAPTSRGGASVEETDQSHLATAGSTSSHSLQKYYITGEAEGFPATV", "assay": "Immunoblot analysis of ERα degradation in LCC-2 cells", "type": "cell-based", "conditions": "5 μmol/L over 12 h"}, "ERα Y537S": {"target": "T3, ERα Y537S (Homo sapiens, UniProt P03372, Y537S)", "T3 sequence (P03372 1-595 Y537S)": "T2 sequence (P03372 1-595) with Y537S", "assay": "Immunoblot analysis of ERα degradation in T-47D^Y537S cells", "type": "cell-based", "conditions": "5 μmol/L over 12 h"}, "ERα [3]": {"tested_on": "ERα", "assay": "Immunoblot analysis of ERα degradation across ERα^WT and ERα^MUT BC cell lines", "type": "cell-based, human", "conditions": "5 μmol/L 29c with 10 μmol/L MG-132"}, "ERβ [4]": {"target": "T1, ERβ", "type": "cell-based", "conditions": "5 μmol/L, HEK-293T cells", "method_in_brief": "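Transfected HEK-293T cells treated with test compound; ERβ protein assessed by immunoblot. Lysates prepared with RIPA buffer, resolved by SDS-PAGE and transferred to PVDF. Membranes blocked in 5% skim milk and developed by ECL, with β-actin as loading control.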"}, "[5]": {"tested_on": "ERα^WT and ERα^MUT BC cell lines (MCF-7, LCC-2, T-47D, T-47D^D538G, T-47D^Y537S)", "assay": "Apoptosis by flow cytometry", "type": "cell-based, human", "conditions": "5 μmol/L, 48 h"}, "[6]": {"target": "T4, ERα Y537S and C381S–C417S–Y537S proteins (Homo sapiens, UniProt P03372, Y537S)", "T4 sequence (P03372 305-554 Y537S)": "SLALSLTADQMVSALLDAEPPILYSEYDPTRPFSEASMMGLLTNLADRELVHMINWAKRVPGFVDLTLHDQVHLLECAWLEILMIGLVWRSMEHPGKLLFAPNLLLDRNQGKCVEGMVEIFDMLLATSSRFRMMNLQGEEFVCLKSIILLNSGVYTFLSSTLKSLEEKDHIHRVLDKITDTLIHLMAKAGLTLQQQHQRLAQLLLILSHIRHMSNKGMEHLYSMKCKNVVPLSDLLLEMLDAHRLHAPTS", "assay": "Intact mass spectrometry to assess covalency", "type": "binding", "conditions": "20 μmol/L compound : 1 μmol/L protein, 4 °C overnight"}, "PK studies in mice": {"assay": "PK studies in mice", "type": "in vivo, BALB/c female mice", "method_in_brief": "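Female BALB/c mice (n = 3/group) were dosed iv at 2 mg/kg in DMSO/PEG400/β-cyclodextrin/saline (5:40:10:45), ip at 4 mg/kg in DMSO/PEG400/saline (5:40:55), or po at 20 mg/kg in corn oil/DMSO (95:5). Blood was sampled at […]. Plasma was deproteinised with MeCN and analysed by LC/MS/MS, with three plasma samples per time point.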"}, "[7]": {"conditions": "female, BALB/c, mouse, plasma, ip, 4 mg/kg"}, "[8]": {"conditions": "female, BALB/c, mouse, plasma, iv, 2 mg/kg"}, "[9]": {"conditions": "female, BALB/c, mouse, plasma, po, 20 mg/kg"}}, "note": "Where a chain is given by its changes, count along the chain named."}
{"smiles": "CC(C)=CC(=O)Nc1ccc(C2=C(c3ccc(O)cc3)C3OC2CC3S(=O)(=O)N(CC(F)(F)F)c2ccc(O)cc2)cc1", "note": "(stereo not drawn) [Compound 29c, N-(4-(3-(4-Hydroxyphenyl)-5-(N-(4-hydroxyphenyl)-N-(2,2,2-trifluoroethyl)sulfamoyl)-7-oxabicyclo[2.2.1]hept-2-en-2-yl)phenyl)-3-methylbut-2-enamide]", "values": [{"measurement": "Ki", "setting": "human ERβ LBD", "result": 10.9, "unit": "nM"}, {"measurement": "RBA ERβ", "setting": "human ERβ LBD; IC50 estradiol/IC50 compound × 100, estradiol = 100%", "result": "0.61 ± 0.11", "unit": "%"}, {"measurement": "fold higher potency than 4-OHT, MCF-7", "setting": "MCF-7 cells", "result": 12, "unit": "fold"}, {"measurement": "IC50", "setting": "MCF-7 cells; Homo sapiens, MCF7, 72 h, read-out: MCF-7 IC50", "result": "56 ± 4", "unit": "nM"}, {"measurement": "fold higher potency than Ful, MCF-7", "setting": "MCF-7 cells; compared with fulvestrant", "result": 2.5, "unit": "fold"}, {"measurement": "IC50", "setting": "T-47D cells", "result": "870 ± 150", "unit": "nM"}, {"measurement": "IC50", "setting": "T-47D^D538G cells", "result": "1910 ± 180", "unit": "nM"}, {"measurement": "Agonist mode ERβ Eff (%E2)", "setting": "ERβ [1]; control as 0%, 10 nmol/L E2 as 100%", "result": "19 ± 1", "unit": "%E2"}, {"measurement": "Antagonist mode ERβ Eff (%E2)", "setting": "ERβ [1]; with 10 nmol/L 17β-estradiol", "result": "27 ± 2", "unit": "%E2"}, {"measurement": "ERα degradation time course, LCC-2", "setting": "ERα [2]", "result": "completely degraded"}, {"measurement": "ERα degradation time course, T-47D^Y537S", "setting": "ERα Y537S", "result": "completely degraded"}, {"measurement": "ERα degradation with proteasome inhibitor", "setting": "ERα [3]", "result": "lost its ability to degrade ERα"}, {"measurement": "ERβ degradation (immunoblot)", "setting": "ERβ [4]", "result": "no degradation capacity for ERβ"}, {"measurement": "Induction of apoptosis", "setting": "[5]", "result": "significantly induced apoptosis"}, {"measurement": "Covalent adduct with ERα (intact MS)", "setting": "[6]", "result": "specifically and covalently bound to residue C530"}, {"measurement": "AUC", "setting": "PK studies in mice; [7]", "result": 960, "unit": "ng·h/mL"}, {"measurement": "Cmax", "setting": "PK studies in mice; [7]", "result": 352, "unit": "ng/mL"}, {"measurement": "Tmax", "setting": "PK studies in mice; [7]", "result": 0.167, "unit": "h"}, {"measurement": "half-life", "setting": "PK studies in mice; [7]", "result": 6.38, "unit": "h"}, {"measurement": "AUC", "setting": "PK studies in mice; [8]", "result": 1210, "unit": "ng·h/mL"}, {"measurement": "Cmax", "setting": "PK studies in mice; [8]", "result": 1420, "unit": "ng/mL"}, {"measurement": "Tmax", "setting": "PK studies in mice; [8]", "result": 0.083, "unit": "h"}, {"measurement": "Vd", "setting": "PK studies in mice; [8]", "result": 4.5, "unit": "L/kg"}, {"measurement": "clearance", "setting": "PK studies in mice; [8]", "result": 27.7, "unit": "mL/min/kg"}, {"measurement": "half-life", "setting": "PK studies in mice; [8]", "result": 2.77, "unit": "h"}, {"measurement": "AUC", "setting": "PK studies in mice; [9]", "result": 360, "unit": "ng·h/mL"}, {"measurement": "Cmax", "setting": "PK studies in mice; [9]", "result": 153, "unit": "ng/mL"}, {"measurement": "Tmax", "setting": "PK studies in mice; [9]", "result": 0.5, "unit": "h"}, {"measurement": "half-life", "setting": "PK studies in mice; [9]", "result": 5.81, "unit": "h"}, {"measurement": "Oral bioavailability", "setting": "PK studies in mice; mice", "result": "insufficient oral bioavailability"}]}
